From ChEMBL document CHEMBL1914412, “Molecular modeling study and synthesis of novel dicationic flexible triaryl guanidines and imidamides as antiprotozoal agents” (Eur J Med Chem, 2011) come the findings set out here.

The subject of one data set is Nucleic Acid. Description: Binding affinity to poly(dA-dT) DNA assessed as change in melting temperature at compound/polynucleotide ratio 0.3 in MES10 buffer by spectrophotometry. The data set is classed as nucleic-acid assay.
The subject of data set [1] is Trypanosoma brucei rhodesiense. The data set is described as follows: Antitrypanosomal activity against Trypanosoma brucei rhodesiense STIB900 after 72 hrs using alamar blue staining by microplate fluorometric analysis. It counts as functional, organism-based. The conditions noted are these: STIB900, 72 h. The method in brief:
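STIB 900 trypanosome suspension with serial drug dilutions, 37 °C, 5% CO₂, 72 h; Alamar Blue added and incubation continued 2–4 h. Two independent runs, each in duplicate.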

Data set [2] relates to Plasmodium falciparum. Description: Antiplasmodial activity against Plasmodium falciparum K1 infected in human red blood cells assessed as [3H]hypoxanthine incorporation after 48 hrs by liquid scintillation counting. It counts as functional, organism-based.
Data set [3] is described as follows: Selectivity index, ratio of IC50 for Trypanosoma brucei rhodesiense STIB900 to IC50 for Plasmodium falciparum K1. The data set is classed as functional.
In another data set the test system is L6. Description: Cytotoxicity against rat L6 cells after 72 hrs by alamar blue staining-based microplate fluorometric analysis. Conditions: L6, 72 h. It counts as cell-based.
Data set [4] relates to Plasmodium falciparum. Description: Ratio of IC50 for pentamidine to IC50 for compound for Plasmodium falciparum K1. It counts as functional.
The nature of data set [5]: Ratio of IC50 for compound to IC50 for pentamidine for rat L6 cells. The data set is classed as cell-based. Conditions: read-out: Ratio IC50.

For `CC(C)/N=C(\N)Nc1ccc(Oc2ccc(Oc3ccc(N/C(N)=N/C(C)C)cc3)cc2)cc1.Cl.Cl`, the ΔTm in the data set with Nucleic Acid came to 0 °C. In addition, the IC50 stood at 160 nM in data set [1], 17.2 nM with Plasmodium falciparum [2] and 19600 nM in the data set on L6. Further, the Ratio IC50 in data set [3] stood at 9.3; in the data set with Plasmodium falciparum [4], 2.7. Moreover, the selectivity ratio in data set [5] was determined as 9.3.

`C/N=C(/N)Nc1ccc(Oc2ccc(Oc3ccc(N/C(N)=N/C)cc3)cc2)cc1.Cl.Cl`: in the data set with Nucleic Acid, the ΔTm amounted to 0.8 °C. For the same compound, the IC50 in data set [1] is 155 nM; in the data set on Plasmodium falciparum [2] it was 14.1 nM; with L6 it was 57300 nM. For the same compound, the Ratio IC50 in data set [3] stood at 11; with Plasmodium falciparum [4], 3.3. The selectivity ratio in data set [5] was 27.

As for `N=C(Nc1ccc(Oc2cccc(Oc3ccc(NC(=N)C4CCCCC4)cc3)c2)cc1)C1CCCCC1`, the ΔTm in the data set on Nucleic Acid came to 0 °C. In addition, the IC50 came out at 395 nM in data set [1], 307 nM in the data set on Plasmodium falciparum [2] and 3900 nM in the data set on L6. The Ratio IC50 in data set [3] came to 1.3. Besides, in data set [5], the selectivity ratio amounted to 1.9.

As for `CC(C)(C)c1ccc(C(=N)Nc2ccc(Oc3ccc(Oc4ccc(NC(=N)c5ccc(C(C)(C)C)cc5)cc4)cc3)cc2)cc1`, in the data set on Nucleic Acid, the ΔTm was found to be 0 °C. The figures for the IC50 (in data set [1]; in the data set with Plasmodium falciparum [2]; with L6) were 400 nM, 60 nM and 1500 nM, respectively. Besides, the Ratio IC50 in data set [3] worked out at 6.7. In data set [5], the selectivity ratio was 0.71.

On to `N=C(Nc1ccc(Oc2cccc(Oc3ccc(NC(=N)c4ccc(-c5ccccc5)cc4)cc3)c2)cc1)c1ccc(-c2ccccc2)cc1`, for which the ΔTm with Nucleic Acid was determined as 0 °C. Also, the IC50 in data set [1] was 82300 nM; in the data set with Plasmodium falciparum [2], 4700 nM; in the data set on L6, 9100 nM. Further, the Ratio IC50 in data set [3] came to 17. Besides, in data set [5], the selectivity ratio was determined as 4.3.

Take `N=C(N)Nc1ccc(Oc2cccc(Oc3ccc(NC(=N)N)cc3)c2)cc1`: in the data set on Nucleic Acid, the ΔTm was determined as 1.1 °C. The IC50 is 171 nM in data set [1], 27 nM with Plasmodium falciparum [2] and 10600 nM in the data set on L6. Further, in data set [3], the Ratio IC50 worked out at 6.3. For the same compound, in data set [5], the selectivity ratio turned out to be 5.

With `N=C(Nc1ccc(Oc2ccc(Oc3ccc(NC(=N)C4CCCCC4)cc3)cc2)cc1)C1CCCCC1`, the ΔTm in the data set on Nucleic Acid came out at 2.1 °C. Also, the IC50 amounted to 427 nM in data set [1], 259 nM in the data set on Plasmodium falciparum [2] and 3100 nM with L6. Moreover, the Ratio IC50 in data set [3] is 1.6. The selectivity ratio in data set [5] turned out to be 1.5.

As for `CC(C)/N=C(\N)Nc1ccc(Oc2cccc(Oc3ccc(N/C(N)=N/C(C)C)cc3)c2)cc1.Cl.Cl`, in the data set on Nucleic Acid, the ΔTm amounted to 0 °C. The IC50 turned out to be 155 nM in data set [1], 38.2 nM in the data set on Plasmodium falciparum [2] and 82100 nM with L6. Further, the Ratio IC50 is 4.1 in data set [3] and 1.2 in the data set with Plasmodium falciparum [4]. In addition, in data set [5], the selectivity ratio stood at 39.

As for `CC(C)(C)c1ccc(C(=N)Nc2ccc(Oc3cccc(Oc4ccc(NC(=N)c5ccc(C(C)(C)C)cc5)cc4)c3)cc2)cc1`, the ΔTm with Nucleic Acid worked out at 0 °C. Also, the IC50 amounted to 2780 nM in data set [1], 627 nM in the data set with Plasmodium falciparum [2] and 81400 nM in the data set on L6. The Ratio IC50 in data set [3] is 4.4. Also, the selectivity ratio in data set [5] was 39.

As to `N=C(N)Nc1ccc(Oc2ccc(Oc3ccc(NC(=N)N)cc3)cc2)cc1`, the ΔTm in the data set on Nucleic Acid came to 2.1 °C. For the same compound, the IC50 was found to be 151 nM in data set [1], 26.5 nM in the data set with Plasmodium falciparum [2] and 11600 nM in the data set on L6. Besides, in data set [3], the Ratio IC50 came out at 5.7. Besides, the selectivity ratio in data set [5] was 5.5.

For `C/N=C(\N)Nc1ccc(Oc2cccc(Oc3ccc(N/C(N)=N/C)cc3)c2)cc1.Cl.Cl`, the ΔTm in the data set with Nucleic Acid was 0.1 °C. In addition, the IC50 in data set [1] is 318 nM; in the data set on Plasmodium falciparum [2], 21.5 nM; in the data set on L6 it was 45700 nM. Moreover, the Ratio IC50 in data set [3] was 14.8; in the data set on Plasmodium falciparum [4], 2.2. Besides, in data set [5], the selectivity ratio is 22.

Consider `N=C(Nc1ccc(Oc2ccc(Oc3ccc(NC(=N)c4ccccc4)cc3)cc2)cc1)c1ccccc1`, for which the ΔTm in the data set with Nucleic Acid came to 5 °C. In addition, the IC50 in data set [1] stood at 863 nM; in the data set with Plasmodium falciparum [2], 71.5 nM; with L6 it was 2800 nM. For the same compound, the Ratio IC50 in data set [3] was determined as 12.1. In addition, in data set [5], the selectivity ratio is 1.3.

As to `N=C(Nc1ccc(Oc2ccc(Oc3ccc(NC(=N)c4ccc(-c5ccccc5)cc4)cc3)cc2)cc1)c1ccc(-c2ccccc2)cc1`, in the data set with Nucleic Acid, the ΔTm turned out to be 0.1 °C. Further, the results for the IC50 (in data set [1]; with Plasmodium falciparum [2]; with L6) were 612 nM, 63.3 nM and above 120000 nM, respectively. Besides, in data set [3], the Ratio IC50 was determined as 9.6. For the same compound, in data set [5], the selectivity ratio was found to be 60.

Take `N=C(Nc1ccc(Oc2cccc(Oc3ccc(NC(=N)c4ccccc4)cc3)c2)cc1)c1ccccc1`: the ΔTm in the data set on Nucleic Acid came to 2 °C. Besides, the 50% inhibitory concentration (IC50) in data set [1] turned out to be 1040 nM; in the data set with Plasmodium falciparum [2], 251 nM; with L6 it was 900 nM. Also, in data set [3], the Ratio IC50 was 4.2. In addition, the selectivity ratio in data set [5] is 0.43.
